# Test results: ChEMBL document CHEMBL4219109, “Design, synthesis and biological evaluation of novel hydroxamic acid based histone deacetylase 6 selective inhibitors bearing phenylpyrazol scaffold as surface recognition motif” (Bioorg Med Chem, 2018)
# Columns and labels:
# [1] = biological target: T1, Protein deacetylase HDAC6 (Homo sapiens, UniProt Q9UBN7); assay: (§1) Inhibition of full length recombinant human N-terminal GST-tagged HDAC6 expressed in baculovirus infected sf9 cells using Boc-Lys-(Ac)-AMC as substrate preincubated for 15 mins followed by substrate addition measured after 60 mins by fluorescence assay
# T1 sequence (Q9UBN7 whole entry): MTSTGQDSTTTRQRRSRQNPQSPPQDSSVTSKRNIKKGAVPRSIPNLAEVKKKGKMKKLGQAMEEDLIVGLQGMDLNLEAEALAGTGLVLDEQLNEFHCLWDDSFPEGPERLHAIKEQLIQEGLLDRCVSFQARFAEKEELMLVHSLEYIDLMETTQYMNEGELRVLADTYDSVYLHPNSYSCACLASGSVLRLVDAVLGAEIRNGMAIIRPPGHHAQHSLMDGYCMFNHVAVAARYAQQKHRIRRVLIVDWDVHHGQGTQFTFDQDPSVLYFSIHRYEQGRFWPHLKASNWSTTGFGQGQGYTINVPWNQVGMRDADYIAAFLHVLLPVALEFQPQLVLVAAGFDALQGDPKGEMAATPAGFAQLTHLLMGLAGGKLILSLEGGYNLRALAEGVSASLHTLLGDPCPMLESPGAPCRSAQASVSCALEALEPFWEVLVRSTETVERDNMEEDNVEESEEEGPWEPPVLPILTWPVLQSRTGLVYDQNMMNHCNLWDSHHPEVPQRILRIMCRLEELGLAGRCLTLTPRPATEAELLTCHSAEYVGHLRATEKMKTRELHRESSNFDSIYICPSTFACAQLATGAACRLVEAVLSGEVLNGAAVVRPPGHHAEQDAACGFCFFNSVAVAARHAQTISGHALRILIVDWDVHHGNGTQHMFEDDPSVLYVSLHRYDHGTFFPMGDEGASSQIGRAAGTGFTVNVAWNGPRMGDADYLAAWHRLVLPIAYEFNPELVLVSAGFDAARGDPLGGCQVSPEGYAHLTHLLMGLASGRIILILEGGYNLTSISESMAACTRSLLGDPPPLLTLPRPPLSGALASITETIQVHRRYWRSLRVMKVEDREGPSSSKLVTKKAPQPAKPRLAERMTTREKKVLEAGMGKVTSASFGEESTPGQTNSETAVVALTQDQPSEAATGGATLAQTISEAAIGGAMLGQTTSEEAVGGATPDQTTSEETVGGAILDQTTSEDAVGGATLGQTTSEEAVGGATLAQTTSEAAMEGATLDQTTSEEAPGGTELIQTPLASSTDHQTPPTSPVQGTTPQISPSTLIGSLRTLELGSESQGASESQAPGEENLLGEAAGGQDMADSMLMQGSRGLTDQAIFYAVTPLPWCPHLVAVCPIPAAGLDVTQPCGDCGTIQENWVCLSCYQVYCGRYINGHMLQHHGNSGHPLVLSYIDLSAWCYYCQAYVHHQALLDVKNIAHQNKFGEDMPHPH
# [2] = biological target: T2, Histone deacetylase 8 (Homo sapiens, UniProt Q9BY41); assay: Inhibition of full length recombinant human C-terminal His-tagged HDAC8 expressed in baculovirus infected sf9 cells using Boc-Lys-(TFA)-AMC as substrate preincubated for 15 mins followed by substrate addition measured after 60 mins by fluorescence assay
# T2 sequence (Q9BY41 whole entry): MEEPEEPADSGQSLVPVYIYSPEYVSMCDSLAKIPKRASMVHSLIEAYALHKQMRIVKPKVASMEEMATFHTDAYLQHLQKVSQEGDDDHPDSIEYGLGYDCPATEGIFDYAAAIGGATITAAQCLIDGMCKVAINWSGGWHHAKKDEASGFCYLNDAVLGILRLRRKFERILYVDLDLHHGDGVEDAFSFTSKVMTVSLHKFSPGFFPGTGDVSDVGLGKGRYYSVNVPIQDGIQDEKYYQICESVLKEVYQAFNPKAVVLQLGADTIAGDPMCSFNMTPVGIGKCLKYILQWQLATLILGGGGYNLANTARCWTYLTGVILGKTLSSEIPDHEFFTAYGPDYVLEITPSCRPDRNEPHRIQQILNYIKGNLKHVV
# [3] = biological target: Histone deacetylase 3/Nuclear receptor corepressor 2 (HDAC3/NCoR2) (Homo sapiens, UniProt O15379); assay: as §1, with “C-terminal His-tagged HDAC3/N-terminal” for “N-terminal”, “NCOR2 (395 to 489 residues)” for “HDAC6”
# [4] = biological target: Histone deacetylase; assay: Inhibition of HDAC in human HeLa nuclear extract using Boc-Lys-(Ac)-AMC as substrate preincubated for 15 mins followed by substrate addition measured after 60 mins by fluorescence assay; format: protein assay
# [5] = test system: HepG2; assay: Antiproliferative activity against human HepG2 cells after 96 hrs by MTT assay; format: functional
# Procedure, shortened: (§2)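 Cells from Shanghai Cell Bank; A549 grown in high-glucose DMEM and HepG2 in MEM, both with 10% FBS plus penicillin/streptomycin, at 37°C in 5% CO₂. Seeded at 1.5-3.5×10⁴ cells/well for 24 h, then given graded compound concentrations for 96 h. MTT solution (2 mg/mL) added for 4 h, formazan dissolved in DMSO, A570 read. Growth expressed as treated/untreated cell number ratio.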
# [6] = biological target: Histone deacetylase 2 (Homo sapiens, UniProt Q92769); assay: Inhibition of full length recombinant human C-terminal His-tagged HDAC2 expressed in baculovirus infected sf9 cells using Boc-Lys-(Ac)-AMC as substrate preincubated for 15 mins followed by substrate addition measured after 60 mins by fluorescence assay
# [7] = biological target: Histone deacetylase 1 (Homo sapiens, UniProt Q13547); assay: Inhibition of full length recombinant human C-terminal FLAG/His-tagged HDAC1 expressed in baculovirus infected sf9 cells using Boc-Lys-(Ac)-AMC as substrate preincubated for 15 mins followed by substrate addition measured after 60 mins by fluorescence assay
# [8] = test system: A549; assay: Antiproliferative activity against human A549 cells after 96 hrs by MTT assay; format: functional; procedure, shortened: as §2
# Chain of Histone deacetylase 3/Nuclear receptor corepressor 2 (HDAC3/NCoR2) (O15379 whole entry, the tested form may be a part): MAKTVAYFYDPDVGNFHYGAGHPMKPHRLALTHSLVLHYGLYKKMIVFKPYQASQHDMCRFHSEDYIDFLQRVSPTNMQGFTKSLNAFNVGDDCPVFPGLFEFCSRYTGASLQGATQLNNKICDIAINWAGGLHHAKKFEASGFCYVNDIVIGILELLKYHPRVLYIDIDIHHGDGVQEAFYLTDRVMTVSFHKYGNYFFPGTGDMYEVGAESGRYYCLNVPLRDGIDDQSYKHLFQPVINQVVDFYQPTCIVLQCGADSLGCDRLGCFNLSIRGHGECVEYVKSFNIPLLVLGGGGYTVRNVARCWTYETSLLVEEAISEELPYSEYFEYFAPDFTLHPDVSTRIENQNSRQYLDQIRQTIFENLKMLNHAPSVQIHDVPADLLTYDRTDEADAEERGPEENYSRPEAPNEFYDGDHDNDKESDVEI
# Chain of Histone deacetylase 3/Nuclear receptor corepressor 2 (HDAC3/NCoR2) (Q9Y618 whole entry, further chain, the tested form may be a part): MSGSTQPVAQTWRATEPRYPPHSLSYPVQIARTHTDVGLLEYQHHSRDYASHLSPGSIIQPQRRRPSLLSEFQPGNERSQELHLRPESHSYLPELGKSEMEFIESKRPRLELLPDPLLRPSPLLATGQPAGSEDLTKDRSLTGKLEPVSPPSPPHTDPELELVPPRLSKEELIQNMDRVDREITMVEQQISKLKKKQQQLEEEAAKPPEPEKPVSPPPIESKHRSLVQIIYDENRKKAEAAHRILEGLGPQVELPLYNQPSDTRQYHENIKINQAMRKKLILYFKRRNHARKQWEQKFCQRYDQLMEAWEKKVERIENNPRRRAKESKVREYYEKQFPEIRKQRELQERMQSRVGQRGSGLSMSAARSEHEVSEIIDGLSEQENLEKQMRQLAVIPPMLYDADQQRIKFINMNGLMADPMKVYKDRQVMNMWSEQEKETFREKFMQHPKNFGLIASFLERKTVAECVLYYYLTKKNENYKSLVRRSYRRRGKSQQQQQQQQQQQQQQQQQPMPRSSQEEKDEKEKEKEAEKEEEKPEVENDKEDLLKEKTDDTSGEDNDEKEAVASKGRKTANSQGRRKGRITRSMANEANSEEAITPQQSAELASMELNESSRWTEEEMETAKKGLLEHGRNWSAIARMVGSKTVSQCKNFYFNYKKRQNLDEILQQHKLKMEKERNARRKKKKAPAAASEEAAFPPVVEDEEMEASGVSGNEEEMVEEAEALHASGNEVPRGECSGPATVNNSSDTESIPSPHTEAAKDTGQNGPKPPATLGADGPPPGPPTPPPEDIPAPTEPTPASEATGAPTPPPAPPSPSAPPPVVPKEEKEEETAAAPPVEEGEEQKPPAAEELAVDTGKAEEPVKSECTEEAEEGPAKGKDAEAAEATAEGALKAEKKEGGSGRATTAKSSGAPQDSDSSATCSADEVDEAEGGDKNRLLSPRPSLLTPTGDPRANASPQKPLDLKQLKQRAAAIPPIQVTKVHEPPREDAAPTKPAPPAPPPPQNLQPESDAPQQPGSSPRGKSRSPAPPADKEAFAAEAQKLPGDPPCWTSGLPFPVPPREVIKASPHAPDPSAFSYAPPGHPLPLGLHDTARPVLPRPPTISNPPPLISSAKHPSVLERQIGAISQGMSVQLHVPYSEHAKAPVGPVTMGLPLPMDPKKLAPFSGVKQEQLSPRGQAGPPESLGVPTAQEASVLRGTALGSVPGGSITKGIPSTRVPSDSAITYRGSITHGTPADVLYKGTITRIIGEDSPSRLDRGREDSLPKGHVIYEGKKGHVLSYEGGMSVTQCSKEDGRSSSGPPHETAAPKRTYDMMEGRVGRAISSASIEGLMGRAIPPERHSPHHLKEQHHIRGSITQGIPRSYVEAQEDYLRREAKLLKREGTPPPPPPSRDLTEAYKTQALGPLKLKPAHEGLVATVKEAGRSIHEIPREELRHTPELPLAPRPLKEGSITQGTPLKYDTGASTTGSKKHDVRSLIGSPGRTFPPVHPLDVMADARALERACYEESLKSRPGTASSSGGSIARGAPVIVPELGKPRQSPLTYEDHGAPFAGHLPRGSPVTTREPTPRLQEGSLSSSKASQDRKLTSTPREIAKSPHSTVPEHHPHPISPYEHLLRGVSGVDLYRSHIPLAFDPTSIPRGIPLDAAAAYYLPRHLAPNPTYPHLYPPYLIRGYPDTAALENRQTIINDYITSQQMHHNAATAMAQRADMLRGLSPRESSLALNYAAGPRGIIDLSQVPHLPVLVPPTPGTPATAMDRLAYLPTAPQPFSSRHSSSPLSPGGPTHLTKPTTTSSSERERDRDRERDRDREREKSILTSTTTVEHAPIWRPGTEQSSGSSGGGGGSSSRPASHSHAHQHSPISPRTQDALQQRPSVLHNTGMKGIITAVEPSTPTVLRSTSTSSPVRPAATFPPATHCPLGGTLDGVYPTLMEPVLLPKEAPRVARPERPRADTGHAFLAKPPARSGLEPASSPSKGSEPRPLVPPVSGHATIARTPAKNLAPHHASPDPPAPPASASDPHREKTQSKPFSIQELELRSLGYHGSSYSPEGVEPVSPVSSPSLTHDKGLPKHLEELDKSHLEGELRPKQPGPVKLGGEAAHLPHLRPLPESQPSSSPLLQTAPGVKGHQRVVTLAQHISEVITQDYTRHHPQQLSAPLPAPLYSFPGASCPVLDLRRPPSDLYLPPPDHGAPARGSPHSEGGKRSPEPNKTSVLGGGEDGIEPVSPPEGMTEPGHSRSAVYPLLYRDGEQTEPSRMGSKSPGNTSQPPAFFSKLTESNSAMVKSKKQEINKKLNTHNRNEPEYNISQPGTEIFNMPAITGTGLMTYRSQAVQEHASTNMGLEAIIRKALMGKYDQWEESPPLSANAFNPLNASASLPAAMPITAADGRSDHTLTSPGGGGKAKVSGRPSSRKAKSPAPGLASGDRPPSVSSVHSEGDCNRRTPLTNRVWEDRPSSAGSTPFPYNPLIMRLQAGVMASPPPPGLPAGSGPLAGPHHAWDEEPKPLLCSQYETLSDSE
# Chain of Histone deacetylase 2 (Q92769 whole entry): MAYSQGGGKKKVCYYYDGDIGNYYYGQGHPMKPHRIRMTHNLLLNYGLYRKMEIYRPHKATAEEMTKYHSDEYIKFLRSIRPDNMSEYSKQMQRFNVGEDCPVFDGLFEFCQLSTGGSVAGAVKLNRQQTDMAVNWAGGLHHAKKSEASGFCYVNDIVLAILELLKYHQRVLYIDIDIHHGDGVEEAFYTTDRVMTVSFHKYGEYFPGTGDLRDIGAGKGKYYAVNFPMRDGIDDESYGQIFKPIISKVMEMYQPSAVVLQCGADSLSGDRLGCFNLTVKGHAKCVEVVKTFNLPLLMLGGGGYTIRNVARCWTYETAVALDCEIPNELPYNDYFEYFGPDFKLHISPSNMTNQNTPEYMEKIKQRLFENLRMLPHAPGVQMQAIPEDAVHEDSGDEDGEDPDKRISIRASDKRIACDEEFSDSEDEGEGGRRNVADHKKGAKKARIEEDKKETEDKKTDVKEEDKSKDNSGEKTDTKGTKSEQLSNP
# Chain of Histone deacetylase 1 (Q13547 whole entry): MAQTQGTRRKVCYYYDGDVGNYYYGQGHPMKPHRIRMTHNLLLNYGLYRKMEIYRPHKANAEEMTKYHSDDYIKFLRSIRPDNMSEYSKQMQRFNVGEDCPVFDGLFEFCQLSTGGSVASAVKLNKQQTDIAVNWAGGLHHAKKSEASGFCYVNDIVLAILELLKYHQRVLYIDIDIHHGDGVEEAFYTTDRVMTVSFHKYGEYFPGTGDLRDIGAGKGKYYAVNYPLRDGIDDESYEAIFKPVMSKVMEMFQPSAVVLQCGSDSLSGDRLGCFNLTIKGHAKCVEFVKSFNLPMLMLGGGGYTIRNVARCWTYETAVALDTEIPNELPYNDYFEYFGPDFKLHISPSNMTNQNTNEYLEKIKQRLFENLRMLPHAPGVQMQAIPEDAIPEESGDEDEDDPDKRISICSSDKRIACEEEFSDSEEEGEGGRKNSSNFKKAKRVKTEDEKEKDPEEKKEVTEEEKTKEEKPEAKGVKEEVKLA
Structure (SMILES),IC50 [1],IC50 [2],IC50 [3],IC50 [4],"GI50 ([5]; Homo sapiens, HepG2, 96 h)",IC50 [6],IC50 [7],"GI50 ([8]; Homo sapiens, A549, 96 h)",GI50 [5],GI50 [8]
CCc1cc(-c2ccc(F)cc2)nn1Cc1ccc(C(=O)NO)cc1,35 nM,> 5000 nM,228 nM,165 nM,16700 nM,391 nM,487 nM,19200 nM,–,–
Cc1cc(-c2ccc(F)cc2)nn1Cc1ccc(C(=O)NO)cc1,8 nM,> 5000 nM,69 nM,40 nM,30000 nM,114 nM,480 nM,11400 nM,–,–
Cc1ccc(-c2cc(C(F)(F)F)n(Cc3ccc(C(=O)NO)cc3)n2)cc1,16 nM,> 5000 nM,21 nM,33 nM,8580 nM,47 nM,110 nM,15500 nM,–,–
Cc1cc(-c2ccc3c(c2)OCO3)n(Cc2ccc(C(=O)NO)cc2)n1,36 nM,> 5000 nM,92 nM,16 nM,16500 nM,135 nM,430 nM,23200 nM,–,–
CCc1cc(-c2ccc(F)cc2)n(Cc2ccc(C(=O)NO)cc2)n1,69 nM,> 5000 nM,1840 nM,1792 nM,7760 nM,1500 nM,3610 nM,16700 nM,–,–
O=C(NO)c1ccc(Cn2nc(-c3ccc(F)cc3)cc2Cc2ccccc2)cc1,326 nM,> 5000 nM,619 nM,1028 nM,–,763 nM,1880 nM,–,–,–
Cc1ccc(-c2cc(C(F)(F)F)nn2CCc2ccc(C(=O)NO)cc2)cc1,540 nM,> 5000 nM,816 nM,1460 nM,24000 nM,635 nM,1070 nM,29300 nM,–,–
Cc1ccc(-c2cc(C(F)(F)F)nn2Cc2ccc(C(=O)NO)cc2)cc1,27 nM,> 5000 nM,128 nM,231 nM,7500 nM,1220 nM,925 nM,10600 nM,–,–
Cc1ccc(-c2cc(C)nn2Cc2ccc(C(=O)NO)cc2)cc1,29 nM,> 5000 nM,53 nM,22 nM,13300 nM,76 nM,694 nM,12400 nM,–,–
Cc1ccc(-c2cc(C(F)(F)F)nn2-c2ccc(C(=O)NO)cc2)cc1,359 nM,> 5000 nM,736 nM,1139 nM,> 100000 nM,919 nM,836 nM,> 100000 nM,–,–
Cc1cc(-c2ccc3c(c2)OCO3)nn1Cc1ccc(C(=O)NO)cc1,5 nM,> 5000 nM,36 nM,8 nM,20800 nM,40 nM,24 nM,28100 nM,–,–
O=C(NO)c1ccc(Cn2nc(Cc3ccccc3)cc2-c2ccc(F)cc2)cc1,420 nM,> 5000 nM,> 5000 nM,> 5000 nM,–,> 5000 nM,> 5000 nM,–,–,–
Cc1ccc(-c2cc(C(F)(F)F)n(CCc3ccc(C(=O)NO)cc3)n2)cc1,78 nM,> 5000 nM,80 nM,121 nM,27600 nM,549 nM,352 nM,> 100000 nM,–,–
Cc1ccc(-c2cc(C)n(Cc3ccc(C(=O)NO)cc3)n2)cc1,7 nM,> 5000 nM,26 nM,13 nM,21200 nM,41 nM,133 nM,11200 nM,–,–
Cc1ccc(-c2cc(C(F)(F)F)nn2-c2ccc(S(N)(=O)=O)cc2)cc1 [CELECOXIB],643 nM,–,–,1637 nM,–,–,1190 nM,–,–,–
O=C(CCCCCCC(=O)Nc1ccccc1)NO [VORINOSTAT],–,–,–,–,–,–,–,–,22000 nM,5020 nM
